The values that follow come from ChEMBL document CHEMBL2062413, “Design of β-amyloid aggregation inhibitors from a predicted structural motif” (J Med Chem, 2012).

Activity calls are given as the source filed them. No cut-off for these calls is given here.

A short description of data set [1]: Drug degradation in aqueous buffer assessed as 3,5-dichloro-2-hydroxybenzaldehyde formation up to 24 hrs by LC-MS analysis at pH 7.4. The data set is classed as physicochemical. The conditions noted are these: pH 7.4, 24 h.
In data set [2] the target is T1, Amyloid-beta precursor protein (Homo sapiens, UniProt P05067). Nature of the data set: Inhibition of amyloid beta42 aggregation assessed as reduction in fluorescence after 4 days by thioflavin T-based fluorometry. An outline of the steps:
(§1)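 Aβ42 at 25 μM was incubated with a range of compound concentrations in triplicate at 37°C with shaking for four days, read at t=0 and t=4 d. Compound was taken from a 10 mM DMSO stock diluted in PBS. Aliquots were added to 25 μM ThT in 50 mM glycine, pH 8, for 5 min, then read at ex 446/em 490 nm. IC50 was taken from % fluorescence of untreated control.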

The next data set concerns PC-12. Nature of the data set: Cytotoxicity against rat PC12 cells assessed as reduction in cell viability at 50 uM after 48 hrs by MTT assay. The data set is classed as cell-based. The following applies: pc-12, 48 h. (Formazan colour is commonly taken as a measure of viable cells.)
The target of data set [3] is T1, Amyloid-beta precursor protein. Nature of the data set: Inhibition of amyloid beta42 aggregation assessed as inhibition of fibril formation at 25 uM after 5 days by circular dichroism. An outline of the steps:
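Circular dichroism: 25 μM Aβ42 alone or mixed 1:1 with 25 μM compound, incubated at 37°C with orbital shaking at 200 rpm. Spectra taken every 24 h for 5 days at 37°C in a 1-mm cell, 190–260 nm, 0.2-nm resolution, 1-nm bandwidth, background-subtracted and averaged. Compound dissolved to 10 mM in NaOH, then diluted in PBS.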
(In general: CD spectra are sensitive to the conformation of chiral molecules.)

Data set [4] can be described thus: Inhibition of amyloid beta42 assessed as increase in amorphous aggregates at 25 uM after 4 days by […] electron microscopy. An outline of the steps: (§2)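 Negative-stain TEM: 25 μM Aβ42 alone or with 25 μM compound (1:1), incubated four days at 37°C. Aliquots spotted 2 min on glow-discharged carbon-coated Formvar grids and stained with 1% uranyl acetate.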

Data set [5] concerns the target T1, Amyloid-beta precursor protein. Nature of the data set: Inhibition of amyloid beta42 aggregation assessed as reduction in fluorescence measured immediately post-compound addition by thioflavin T-based fluorometry. The method, boiled down:
as §1

Data set [6] can be described thus: Inhibition of amyloid beta42 assessed as decrease in mature fibril formation at 25 uM after 4 days by […] electron microscopy. The method, boiled down:
as §2

Data set [7] is described as follows: Drug degradation in aqueous buffer assessed as (E)-N-(2-(3,5-dichloro-2-hydroxybenzylideneamino)-4-methylphenyl)benzo[b]oxirene-3-sulfonamide formation up to 24 hrs by LC-MS analysis at pH 7.4. It counts as physicochemical. The following applies: pH 7.4, 24 h.
The nature of data set [8]: Drug degradation in aqueous buffer assessed as N-(2-amino-4-methylphenyl)-4-chlorobenzenesulfonamide formation up to 24 hrs by LC-MS analysis at pH 7.4. It counts as physicochemical. The conditions noted are these: pH 7.4, 24 h.
The nature of data set [9]: Drug degradation in aqueous buffer assessed as N-(2-amino-4-methylphenyl)benzo[b]oxirene-3-sulfonamide formation up to 24 hrs by LC-MS analysis at pH 7.4. It counts as physicochemical. The following applies: pH 7.4, 24 h.

T1 sequence (P05067 whole entry): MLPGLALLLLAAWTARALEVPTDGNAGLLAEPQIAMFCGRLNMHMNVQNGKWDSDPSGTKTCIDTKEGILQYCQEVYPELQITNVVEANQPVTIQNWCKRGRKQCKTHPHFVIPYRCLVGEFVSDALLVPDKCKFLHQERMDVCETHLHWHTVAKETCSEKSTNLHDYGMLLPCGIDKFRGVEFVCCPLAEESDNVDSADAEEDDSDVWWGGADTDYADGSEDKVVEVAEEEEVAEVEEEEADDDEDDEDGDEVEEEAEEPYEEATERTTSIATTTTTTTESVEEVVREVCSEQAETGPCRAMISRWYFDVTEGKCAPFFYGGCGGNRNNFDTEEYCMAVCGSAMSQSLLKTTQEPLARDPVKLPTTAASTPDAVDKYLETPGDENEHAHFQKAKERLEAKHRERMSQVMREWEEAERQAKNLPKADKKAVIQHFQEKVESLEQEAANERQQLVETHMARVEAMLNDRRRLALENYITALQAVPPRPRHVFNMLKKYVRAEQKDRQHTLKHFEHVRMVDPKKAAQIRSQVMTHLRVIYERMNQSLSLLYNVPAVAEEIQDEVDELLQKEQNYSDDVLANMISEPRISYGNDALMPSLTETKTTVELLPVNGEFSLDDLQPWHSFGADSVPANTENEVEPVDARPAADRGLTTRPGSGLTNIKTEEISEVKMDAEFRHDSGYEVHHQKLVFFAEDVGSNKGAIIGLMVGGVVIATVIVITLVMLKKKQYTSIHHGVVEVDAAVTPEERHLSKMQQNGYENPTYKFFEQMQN

On to `O=Cc1cc(Cl)cc(Cl)c1O`, for which the Drug degradation entry in data set [1] is recorded as “Active”. For the same compound, the inhibition entry in data set [2] is “inactive”.
With `Cc1ccc(NS(=O)(=O)c2ccc(Cl)cc2)c(/N=C/c2cc(Cl)cc(Cl)c2O)c1`, the Activity in the data set on PC-12 is on record as 40%. The inhibition entry in data set [3], in [4] and in data set [6] was “Active” in each case. The results for the IC50 in [5] and in data set [2] were 62 µM and 13 µM, respectively. Also, the inhibition entry in data set [2] was “Dose-dependent effect”.
As to `Cc1ccc(NS(=O)(=O)c2ccc3c(c2)O3)c(/N=C/c2cc(Cl)cc(Cl)c2O)c1`, the Drug degradation entry in data set [7] is “Active”.
On to `Cc1ccc(NS(=O)(=O)c2ccc(Cl)cc2)c(N)c1`, for which the IC50 in [5] was 30 µM. Besides, in data set [2], the IC50 was found to be 23 µM and the inhibition result was “Dose-dependent effect”. Also, the Drug degradation result in [8] was “Active”.
In the case of `Cc1ccc(NS(=O)(=O)c2ccc3c(c2)O3)c(N)c1`, the Drug degradation entry in [9] is on record as “Active”.

Broadly, the IC50 is the concentration needed to halve the response being measured.
